Source: PubChem BioAssay (The Scripps Research Institute Molecular Screening Center)
Sampled rows, rich in hits. Any-hit rate of the full collection: about 4.5%.
CHO parental Ca: counter-screen for OX1R antagonists: effect in parental CHO cells; inhibition, % at 5.6 µM; parental CHO-K1, ATP-induced calcium, Fluo-8 fluorescence; actives 0.63% (n = 330,000);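 active = inhibition above that plate's mean sample inhibition plus 3 SD, cut at about 26% in these data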;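 note: 0% = ATP-challenged DMSO wells and 100% = DMSO wells without ATP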
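Test system: untransfected parental CHO cell line; also added: ATP stimulus; dosing: 5.6 µM, single dose; signal: calcium-sensitive Fluo-8 fluorescence; measure: percent inhibition of ATP-evoked calcium rise, normalized to controls; benchmarks: low control ATP plus DMSO, high control DMSO only; replication: one well per compound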
TAAR1 agonist: human TAAR1 agonism; Q96RJ0; actives 0.99% (n = 360,000); CHO RD-HGA16 TAAR1, Fluo-8 calcium fluorescence; vehicle wells 0%, saturating PEA agonist 100%; activation, % at 3 µM;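 active = activation above the mean activation of all test compounds in the run plus 3 SD, cut at about 38% in these data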
Target sequence (Q96RJ0 whole entry, looked up): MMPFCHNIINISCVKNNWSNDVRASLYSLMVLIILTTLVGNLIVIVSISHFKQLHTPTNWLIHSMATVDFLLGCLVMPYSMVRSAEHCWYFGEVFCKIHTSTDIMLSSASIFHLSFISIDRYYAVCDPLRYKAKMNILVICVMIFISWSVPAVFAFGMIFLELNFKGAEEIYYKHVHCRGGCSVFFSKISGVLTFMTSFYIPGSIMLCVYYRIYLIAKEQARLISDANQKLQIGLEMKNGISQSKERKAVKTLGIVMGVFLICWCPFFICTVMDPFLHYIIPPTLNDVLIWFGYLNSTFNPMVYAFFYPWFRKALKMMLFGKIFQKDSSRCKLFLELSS
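Test system: RD-HGA16 (CHO) cells co-expressing Gα16 and hTAAR1 | Doses: Single dose, 3 µM | Schedule: 17-24 h seeding, 75 min 37 °C dye, 30 min RT | Evaluation: % activation from peak over basal fluorescence ratio, DMSO-to-PEA scaled | Technique: Kinetic Fluo-8 calcium fluorescence | Benchmarks: Low control DMSO, high control PEA (EC100)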
TAAR1 antagonist: human TAAR1 antagonism; CHO RD-HGA16 TAAR1, Fluo-8 calcium fluorescence, antagonist; actives 1.5% (n = 360,000); Q96RJ0; inhibition, % at 3 µM;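 active = inhibition above a per-plate cutoff, the mean inhibition of test compounds on that plate plus 3 SD, cut at about 49% in these data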;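 note: 0% = DMSO plus EC80 beta-PEA response and 100% = DMSO alone without agonist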
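Test system: hTAAR1-expressing CHO RD-HGA16 cells, Gα16-coupled; Probe or stimulus: EC80 β-phenethylamine stimulus; Compound dosing: single nominal final test compound concentration of 3 µM; Timing: 140 s kinetic read after compound, 140 s after agonist; Signal: Fluo-8 calcium-sensitive fluorescence; Measure: % inhibition of agonist calcium response; Controls: DMSO and EC80 PEA controls.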
OX1R antag-1: OX1R (human) antagonism | actives 1.8% (n = 330,000) | inhibition, % at 6.6 µM | O43613 | OX1R-expressing cells, FRET antagonist read-out; in the data active = inhibition mostly above about 38%, no sharp cut-off; inactive = mostly below about 40%;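 note: 0% = agonist challenge alone and 100% = reference antagonist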
OX1R antag-2: human HCRTR1 antagonism. O43613. CHO/OX1R cells, Fluo-8 calcium fluorescence, orexin A. inhibition, % at 5 µM. actives 0.43% (n = 330,000). AID 434989;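 active = inhibition above its plate's threshold, mean inhibition of all tested compounds on the plate plus 3 SD, cut at about 37% in these data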;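 note: 0% = orexin A challenge wells and 100% = SB-334867-A antagonist wells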
GPR7 antagonist: blocks human GPR7 receptor signaling; P48145; GPR7-expressing cells, fluorescence antagonist assay; inhibition, % at 4.4 µM; actives 1.1% (n = 290,000); AID 1861; in the data active = inhibition above about 16%, passing the limit was not always enough;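 note: cells stimulated with the agonist NPW; 0% = agonist with vehicle and 100% = vehicle without agonist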
Target sequence (P48145 whole entry, looked up): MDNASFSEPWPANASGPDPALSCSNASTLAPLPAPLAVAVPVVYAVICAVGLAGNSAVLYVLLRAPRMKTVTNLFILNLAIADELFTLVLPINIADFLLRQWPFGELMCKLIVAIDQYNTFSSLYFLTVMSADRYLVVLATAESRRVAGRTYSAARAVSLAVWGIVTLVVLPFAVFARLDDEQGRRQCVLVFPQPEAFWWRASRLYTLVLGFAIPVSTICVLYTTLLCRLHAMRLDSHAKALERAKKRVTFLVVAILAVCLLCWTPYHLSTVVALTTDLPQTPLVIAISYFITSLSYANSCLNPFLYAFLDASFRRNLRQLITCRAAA
* hit, by the source's call; x = no result shown.

SMILES	CHO parental Ca	TAAR1 agonist	TAAR1 antagonist	OX1R antag-1	OX1R antag-2	GPR7 antagonist
CCc1nc2ccc(C(=O)Nc3cc(-c4ccccc4)ccc3OC)cn2c1N(C)Cc1nccs1	x	6	54*	x	x	x
Cc1ccc(NC(=O)CCNC(=O)c2ccc(Br)cc2)cc1S(=O)(=O)N1CCOCC1	-24	1	-8	19	-21	x
CC(=O)c1cccc(NC(=O)Nc2ccc3c(c2)N(C)C(=O)CS3)c1	-3	27	66*	20	-10	-2
Cc1ccc(C(=O)Oc2cc(N)n(S(=O)(=O)c3ccc(C)cc3)n2)cc1	-11	7	-19	20	-18	-13
O=C(CNC(=O)c1ccc2c(c1)OCO2)N/N=C(Br)/C=C/c1ccccc1	-10	41*	8	30	-2	18
C/C(CC(=O)Nc1ccc(F)cc1F)=N\NC(=O)C(=O)N1CCCCC1	-5	x	x	18	-11	-11
CC1(C)OC(=O)C2=C(CC(CCc3ccccc3)OC2c2cccc(C(F)(F)F)c2)O1 (stereo not drawn)	x	-1	1	x	x	x
COCOCCn1cc(CN2CCS(=O)(=O)N(Cc3ccc(-c4ccc(Cl)c(Cl)c4)cc3)C(C)C2=O)nn1 (stereo not drawn)	x	17	59*	x	x	x
CC(=O)Nc1ccc(C(=O)OCC(=O)NC(=O)NCc2ccccc2)cc1	x	5	-7	x	x	x
CCCN(C(=O)CSCC(=O)Nc1cccc(C)c1)c1c(N)n(Cc2ccccc2)c(=O)[nH]c1=O	-4	2	-34	14	-16	-10
CC(C(=O)Nc1ccccc1C#N)N1C(=O)NC2(CCCCCC2)C1=O (stereo not drawn)	x	-1	-4	x	x	x
COc1ccc(C(=O)NC(C(=O)OCC(=O)Nc2sccc2C(N)=O)C(C)C)cc1 (stereo not drawn)	-17	10	34	8	-10	x
O=C(Nc1ccc(S(=O)(=O)N2CCCC2)cc1)c1ccc(CN2CCOCC2)cc1	-9	24	11	12	-27	16
COc1ccc(CCC(=O)OCC(=O)Nc2sccc2C(N)=O)cc1	33*	11	28	11	55*	x
CC(C)=C(C#N)c1nc2ccccc2s1	50*	13	17	9	74*	2
Cc1nc2c(OCc3ccc(F)c(F)c3)cccn2c1N(C)C(=O)CCC1CCCC1	x	2	34	x	x	x
CC(C)OP(=O)(Nc1cccc2ccccc12)OC(C)C	-12	7	-17	8	-14	-8
c1ccc(-c2nc3c(ccc4ccccc43)[nH]2)nc1	-13	9	-1	71*	-9	2
COc1ccc(CCNC(=O)CCCc2ccccc2)cc1	-16	-2	5	7	0	-7
CS(=O)(=O)Nc1cccc(C2=NN(C(=O)c3ccc(F)cc3)C(c3cccs3)C2)c1 (stereo not drawn)	2	7	-2	-6	-7	12
Cc1ccc(-c2nnc(N3CCN(C(=O)c4cccs4)CC3)c3ccccc23)cc1	-22	3	-25	-5	-17	-3
Cc1ccc(F)c(NC(=O)c2ccc(Cn3cc(Cl)cn3)cc2)c1	4	26	13	6	1	34*
COCC(=O)NC1CCN(CC(=O)Nc2ccc(OC)cc2[N+](=O)[O-])CC1	-1	2	-13	41*	-21	-2
COC(=O)c1[nH]c2ccccc2c1NC(=O)CNC1CCCCC1	-19	21	61*	23	-34	-4
COc1ccc(-c2nnc(-c3cc4c(ccc5ccccc54)oc3=O)o2)cc1	-14	1	7	62	-22	-8
SMILES	CHO parental Ca	TAAR1 agonist	TAAR1 antagonist	OX1R antag-1	OX1R antag-2	GPR7 antagonist
Cc1cc(C)c(C(N)=O)c(Nc2cccc(Cl)c2)n1	-12	1	11	6	1	-3
Cc1cc2sc3ccccc3c(=O)c2c(C)c1O	2	-1	2	69*	-1	7
COc1cccc(N2CCN(c3ncnc4c3[nH]c3ccc(F)cc34)CC2C)c1 (stereo not drawn)	96*	27	93*	86*	99*	84*
Cc1c(C(=O)Nc2ccncc2)sc2nc(-c3ccc(F)cc3)cn12	77*	10	3	13	-5	-8
CCN1C/C(=C/c2ccc(OC)c(O)c2)C(=O)/C(=C/c2ccc(OC)c(O)c2)C1	-16	4	2	16	-23	13
CC(=O)OCCn1c2nc(=O)[nH]c(=O)c-2nc2cc(C)c(C)cc21	x	138*	67*	x	x	1
Cc1ccc(-c2csc(N/N=C/c3ccco3)n2)cc1	-24	-2	1	12	-22	4
COC(=O)C(=O)C/C(=N/Nc1ncnc2ccccc12)c1ccc(Cl)cc1	-14	15	29	28	-34	7
Cc1ccc(OCC(=O)Nc2ccc3oc(=O)ccc3c2)cc1	2	-2	1	7	-9	7
CSCCC(NC(=O)c1ccc([N+](=O)[O-])cc1Cl)C(=O)OCC(=O)N1CCN(C(C)=O)CC1 (stereo not drawn)	1	1	-20	55*	-3	x
CC(=O)N(C)C[C@@H]1Oc2cc(Br)ccc2S(=O)(=O)N([C@H](C)CO)C[C@@H]1C	x	7	-7	x	x	x
Cc1cccc(C)c1OCC(=O)Nn1c(COc2ccccc2)nc2ccccc2c1=O	-9	6	51*	13	-9	10
O=C(C1CCCO1)N1CCN(Cc2c(O)ccc3ccccc23)CC1 (stereo not drawn)	29*	14	-14	37	-19	1
Cc1ccc(C)c(NC(=S)NNc2ccc(F)cc2F)c1	71*	0	44	17	83*	18
NC(=O)CSc1nnc(-c2ccc([N+](=O)[O-])cc2)o1	12	0	-15	55*	-11	-9
O=C(CCNS(=O)(=O)c1ccc2nsnc2c1)N1CCN(c2ccncc2)CC1	-8	9	-2	51*	2	x
Cc1ccc(-n2nnnc2SCC(=O)NC(C(=O)O)(c2ccccc2)c2ccccc2)cc1C	-14	1	10	57*	-13	-4
Cc1cccc(-c2cc(=O)c(C(=O)O)cn2-c2ccc(F)cc2F)c1	-1	0	-10	58*	5	x
O=C(COC(=O)c1cc(NS(=O)(=O)c2cccs2)ccc1O)Nc1ccccc1	-10	10	13	73*	-12	-3
O=C(NCC(c1ccco1)N1CCOCC1)c1ccc([N+](=O)[O-])cc1 (stereo not drawn)	-9	4	-9	67*	-4	5
CCOc1ccccc1NC(=O)CSc1nc2cccnc2n1C	-6	6	17	53*	5	1
CCOC(=O)c1ccc(/C=N/O)[n+](Cc2ccccc2)c1	0	6	-16	60*	-2	-20
